Published values from different studies.
Compare with care: the assays were run in different laboratories.
Effect on: metabolic stability

CCN(CCN)c1ccc(Nc2cc(NC3CC3)n3ncc(C#N)c3n2)cc1-n1cnnc1 — scaled CLint (male CD-1 mouse; hepatocytes; 1 µM; serum-free): < 1.92 L/h/kg
CC1(CN)CCN(c2cnc3c(Sc4ccncc4Cl)n[nH]c3n2)CC1 — scaled CLint (mouse; liver microsomes): 0.523 L/h/kg
CCOc1ccc2ccc(=O)oc2c1 — hepatocyte CLint (male CD-1 mouse; hepatocytes; 1 µM): > 46.2 µL/min/10⁶ cells
O=c1ccc2cc(O)ccc2o1 — microsomal CLint (mouse; liver microsomes): 170 µL/min/mg
O=C(O)Cc1ccccc1Nc1c(Cl)cccc1Cl — scaled CLint (mouse; liver microsomes): 5.42 L/h/kg
O=c1ccc2ccc(O)cc2o1 — scaled CLint (mouse; liver microsomes): 183 L/h/kg
CC(C)Oc1ccc(S(=O)(=O)c2ccc(Oc3cc(OCC(N)=O)c(C(=O)C(Cl)Cl)cc3[N+](=O)[O-])cc2)cc1 — microsomal CLint (mouse; liver microsomes): 197 µL/min/mg
Cc1ccc(Cn2cc(C(=O)NN)c(=O)c3cc(Oc4ccccc4)ccc32)cc1 — microsomal CLint (male CD-1 mouse; liver microsomes; 1 µM): < 11.6 µL/min/mg
